In the array DNA melting data of Ke et al. (doi:10.1101/2024.01.08.574731):

Assays:
[1] = melting temperature; fluorescence melt of hairpins on a sequencing array, two-state fit, raised by 9.35 °C to match UV melts; details: sodium 0.088 M
Method in brief: (§1)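 With Cy3 and quencher oligos annealed, library hairpins on a sequenced MiSeq flow cell were imaged for Cy3 fluorescence in 50 mM Na-HEPES pH 8.0, 25 mM NaCl, in 2.5 °C steps up to 60 °C. Melting temperature and folding enthalpy were derived from bootstrapped two-state fits of signals normalised to pre-quench Cy3 and to control constructs. Four replicates were combined by inverse variance, with fitted temperatures raised by 9.35 °C to match UV melts.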

[2] = folding enthalpy; higher = less favourable; fluorescence melt of hairpins on a sequencing array, two-state fit; details: sodium 0.088 M
Method in brief: as §1

| Sequence | Tm [1] [°C] | folding enthalpy [2] [kcal/mol] |
| --- | --- | --- |
| GCATTGCGAAAGCAGAGC ((..(((....)))..)) | 47.5 | -18.2 |
| GCATTGCGAAAGCAGCGC ((..(((....)))..)) | 54.9 | -16.1 |
| GCATTGCGAAAGCATTGC (((.(((....))).))) | 55.4 | -52.2 |
| GCATTGCGAAAGCCAAGC ((.(.((....)).).)) | 28.6 | -9.84 |
| GCATTGCGAAAGCCTTGC (((..((....))..))) | 39.3 | -25 |
| GCATTGGGAAACCAGTGC (((.(((....))).))) | 50.7 | -34.4 |
| GCATTTCCGAAAGGATGC (((..(((....)))))) | 38.4 | -21.6 |
| GCATTTCGAAAGAACTGC (((.(((....))).))) | 43 | -32.1 |
| GCATTTGAAAAAATGC ((((((....)))))) | 52.8 | -30.9 |
| GCATTTGGAAACAAGTGC (((.(((....))).))) | 46.3 | -26.2 |
| GCCAAAACGAAAGTTGGC (((..(((....)))))) | 51.4 | -30.7 |
| GCCAAACGAAAGTTGGC (((.(((....)))))) | 56.8 | -34.5 |
| GCCAAAGGAAACTTTGAC (.(((((....))))).) | 32.3 | -21.9 |
| GCCAAAGGAAACTTTGGC (((((((....))))))) | 64 | -44.4 |
| GCCAACGAAAGTTGAGGC ((((((....)))..))) | 48.5 | -19.4 |
| GCCAACGGAAACGCTGGC ((((.((....)).)))) | 52 | -40 |
| GCCAACGGAAACGTTGAC (.(((((....))))).) | 46.5 | -16.5 |
| GCCAAGACGAAAGTCGGC (((..(((....)))))) | 54.6 | -23.7 |
| GCCAAGCGAAAGCAGGGC (((..((....))..))) | 60.4 | -26.4 |
| GCCAAGCGAAAGCATTGC ((.(.((....)).).)) | 32.5 | -11.2 |
| GCCAAGCGAAAGCCCGGC (((..((....))..))) | 45.8 | -20.7 |
| GCCAAGCGAAAGCCTAGC ((.(.((....)).).)) | 31.2 | -9.82 |
| GCCAAGCGAAAGCTCTGC ((..(((....)))..)) | 31.2 | -11.4 |

| Sequence | Tm [1] [°C] | folding enthalpy [2] [kcal/mol] |
| --- | --- | --- |
| GCCAAGCGAAAGCTGAGC ((..(((....)))..)) | 47.7 | -15.3 |
| GCCAAGCGAAAGCTGGC (((.(((....)))))) | 68.5 | -28.3 |
| GCCAAGCGAAAGCTTCGC ((.((((....)))).)) | 50.4 | -16.8 |
| GCCAAGGCGAAAGCCGGC (((..(((....)))))) | 65.8 | -15.7 |
| GCCAAGGGAAACCCTGGC ((((.((....)).)))) | 52.2 | -31.9 |
| GCCAATGGAAACATTGGC (((((((....))))))) | 67.8 | -38.3 |
| GCCAATTCGAAAGAAGGC (((..(((....)))))) | 38 | -20.6 |
| GCCACAACGAAAGTTGGC (((..(((....)))))) | 48.5 | -15.3 |
| GCCACACGAAAGTGGGC (((.(((....)))))) | 60.4 | -24.6 |
| GCCACGCGAAAGCAAGGC (((..((....))..))) | 57.2 | -22.9 |
| GCCACGCGAAAGCAGGGC (((..((....))..))) | 61.6 | -23.5 |
| GCCACGCGAAAGCATAGC ((.(.((....)).).)) | 26.7 | -9.06 |
| GCCACGCGAAAGCGGCGC ((..(((....)))..)) | 60.8 | -15.9 |
| GCCACGCGAAAGCGTAGC ((.((((....)))).)) | 55.8 | -16.9 |
| GCCACTACGAAAGTAGGC (((..(((....)))))) | 41.5 | -13.1 |
| GCCACTCCGAAAGGAGGC (((..(((....)))))) | 43.9 | -8.62 |
| GCCACTCGAAAGAGAGGC (((.(((....))).))) | 60 | -39.1 |
| GCCAGACGAAAGTCCGGC (((.(((....))).))) | 60.1 | -27.6 |
| GCCAGACGAAAGTCGGGC (((.(((....))).))) | 68.6 | -34 |
| GCCAGAGGAAACTCCGGC (((.(((....))).))) | 45.6 | -24.4 |
| GCCAGAGGAAACTTTGGC ((((.((....)).)))) | 47.4 | -32.8 |
| GCCAGATCGAAAGATGGC (((..(((....)))))) | 48.2 | -27.4 |
| GCCAGCGAAAGCTCGGC ((((((....))).))) | 60.8 | -28.4 |

| Sequence | Tm [1] [°C] | folding enthalpy [2] [kcal/mol] |
| --- | --- | --- |
| GCCAGCGAAAGCTCGGGC ((((((....)))..))) | 52.3 | -20.4 |
| GCCAGCGAAAGCTCTGGC ((((((....)))..))) | 50.6 | -24.5 |
| GCCAGCGAAAGCTTCGGC ((((((....)))..))) | 47.8 | -23.7 |
| GCCAGCGAAAGCTTTGGC ((((((....)))..))) | 51.4 | -23.8 |
| GCCAGCGGAAACACCGGC (((.(.(....).).))) | 27.6 | -10.2 |
| GCCAGCGGAAACGCCGGC (((.(((....))).))) | 57.1 | -26.3 |
| GCCAGGCCGAAAGGCGGC (((..(((....)))))) | 64.9 | -18.4 |
| GCCAGGCGAAAGCATCGC ((.(.((....)).).)) | 36.1 | -8.22 |
| GCCAGGCGAAAGCCCCGC ((..(((....)))..)) | 28.1 | -11.6 |
| GCCAGGCGAAAGCCCGGC (((.(((....))).))) | 66.2 | -24.5 |
| GCCAGGCGAAAGCCGTGC ((..(((....)))..)) | 50 | -13.6 |
| GCCAGGCGAAAGCCTCGC ((.((((....)))).)) | 54 | -17.4 |
| GCCAGGCGAAAGCTTCGC ((.(.((....)).).)) | 40.5 | -8.82 |
| GCCAGGGGAAACCTTGGC ((((.((....)).)))) | 53.4 | -43.9 |
| GCCAGTCCGAAAGGAGGC (((..(((....)))))) | 44.4 | -22.1 |
| GCCATAACGAAAGTTGGC (((..(((....)))))) | 49.3 | -30.9 |
| GCCATACGAAAGTAAGGC (((.(((....))).))) | 52.6 | -35.1 |
| GCCATAGGAAACCATGGC (((((.(....).))))) | 47.7 | -34.2 |
| GCCATCCCGAAAGGGGGC (((..(((....)))))) | 51.8 | -18.1 |
| GCCATCCGAAAGGACGGC (((.(((....))).))) | 55.7 | -40.2 |
| GCCATCGAAAGATCAGGC ((((((....)))..))) | 37.7 | -24.9 |
| GCCATCGAAAGATCGGGC ((((((....)))..))) | 41.6 | -25.1 |
| GCCATCGAAAGATCTGGC ((((((....)))..))) | 36.1 | -25.9 |

| Sequence | Tm [1] [°C] | folding enthalpy [2] [kcal/mol] |
| --- | --- | --- |
| GCCATCGAAAGATGGGC ((((((....))).))) | 63.2 | -15.4 |
| GCCATCGAAAGATGGGGC ((((((....)))..))) | 54.4 | -12.8 |
| GCCATCGCGAAAGCGGGC (((..(((....)))))) | 53.9 | -17.4 |
| GCCATCGGAAACGACGGC (((.(((....))).))) | 52.1 | -35.5 |
| GCCATGCCGAAAGGCGGC (((..(((....)))))) | 59.2 | -18.6 |
| GCCATGCGAAAGCAAGGC (((.(((....))).))) | 60.5 | -42.6 |
| GCCATGCGAAAGCAGGC (((.(((....)))))) | 64.4 | -21.8 |
| GCCATGCGAAAGCATTGC ((.((((....)))).)) | 54 | -21.2 |
| GCCATGCGAAAGCCCGGC (((..((....))..))) | 43.1 | -22.9 |
| GCCATGCGAAAGCCGGGC (((..((....))..))) | 55.3 | -26.1 |
| GCCATGCGAAAGCGGGGC (((..((....))..))) | 65.3 | -35 |
| GCCATGCGAAAGCTAGGC (((..((....))..))) | 62.2 | -27.3 |
| GCCATGCGAAAGCTTCGC ((.(.((....)).).)) | 47.3 | -8.18 |
| GCCATGGGAAACCACAGC ((..(((....)))..)) | 26.9 | -12.7 |
| GCCATGGGAAACCATGAC (.(((((....))))).) | 41 | -19.5 |
| GCCATGGGAAACCGTGGC ((((.((....)).)))) | 59 | -40.6 |
| GCCATTCGAAAGAACGGC (((.(((....))).))) | 49.6 | -40.1 |
| GCCCAACGAAAGTTTGGC (((.(((....))).))) | 50.2 | -28.1 |
| GCCCAAGCGAAAGCTGGC (((..(((....)))))) | 53.6 | -17.6 |
| GCCCAAGGAAACTCGGGC ((((.((....)).)))) | 48.8 | -26.9 |
| GCCCAAGGAAACTTGGAC (.(((((....))))).) | 38 | -19.6 |
